TNF necrop inh = blocks TNF-alpha induced death of Jurkat FADD-/- cells | Jurkat FADD-/- TNF necroptosis rescue, ATP luminescence, 24 h; 0 = TNF only, 100 = no-TNF cells | activation (protection from cell death), % at 10 µM | hit rate 0.068% among 220,000 | AID 463075;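 active = activation, meaning protection from cell death, of at least 50% relative to plate controls; inactive = activation below 50%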;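 also: necroptosis triggered by 40 ng/mL TNF-alpha added together with compound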
Pf gametocyte = P. falciparum stage V gametocyte viability inhibition. inhibition, % at 10.9 µM. hit rate 0.065% among 150,000. P. falciparum stage V gametocytes, ATP luminescence, 24 h;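 active = inhibition above the mean plus 3 SD of compounds within the control limits, set per campaign, cut at about 38% in these data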
zVAD death inh = L929 zVAD cell death inhibition | L929 zVAD necroptosis rescue, ATP luminescence, 24 h; with zVAD 60 µM | viability rescue, % at 10 µM | hit rate 0.38% among 220,000;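 active = activation, scaled between plate controls, above about 75%, limit read from the data; inactive = activation under that limit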
Wee1 degr inh = inhibitors of human Wee1 degradation | P30291 | HeLa Luc-Wee1K328M stability, luciferase luminescence; 100% = proteasome inhibitor MG132 effect | reporter increase, % at 5 µM | hit rate 1.2% among 220,000;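 active = activation above the mean of all tested compounds plus 3 SD, set per screening run, cut at about 8.8% in these data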;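 also: cells exposed to compound for 20 h before luminescence read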
Target sequence (P30291 whole entry K328M): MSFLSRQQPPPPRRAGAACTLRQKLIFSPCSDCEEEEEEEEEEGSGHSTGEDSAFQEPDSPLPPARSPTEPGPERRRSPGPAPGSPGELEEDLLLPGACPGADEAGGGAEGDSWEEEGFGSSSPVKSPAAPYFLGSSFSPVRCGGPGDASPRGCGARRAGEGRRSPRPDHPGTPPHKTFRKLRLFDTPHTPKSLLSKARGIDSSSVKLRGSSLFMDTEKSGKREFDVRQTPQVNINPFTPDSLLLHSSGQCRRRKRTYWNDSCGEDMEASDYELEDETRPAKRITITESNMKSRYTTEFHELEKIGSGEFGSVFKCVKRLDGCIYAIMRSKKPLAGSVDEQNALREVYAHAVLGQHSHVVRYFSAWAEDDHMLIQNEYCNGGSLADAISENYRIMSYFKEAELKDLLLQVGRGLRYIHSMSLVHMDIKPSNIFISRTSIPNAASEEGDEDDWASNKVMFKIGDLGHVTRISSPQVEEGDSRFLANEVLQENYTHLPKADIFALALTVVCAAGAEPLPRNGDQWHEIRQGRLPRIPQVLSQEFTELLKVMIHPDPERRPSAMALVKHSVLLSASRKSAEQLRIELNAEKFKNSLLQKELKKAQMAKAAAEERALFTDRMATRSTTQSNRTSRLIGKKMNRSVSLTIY
MDM2 E3 inh = blocks human Mdm2 ubiquitin ligase activity; Q00987; cell-based MDM2 ubiquitination luciferase reporter, 2 h; 0 = plate control, 100 = twice control, blank-subtracted; signal enhancement, % at 5 µM; hit rate 0.11% among 210,000; AID 1230;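 active = signal enhancement of 30% or more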;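 also: luminescence tracks abundance of the self-degrading MDM2-luciferase fusion protein; higher signal means inhibition of MDM2 E3 ligase activity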
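system = mammalian cells stably expressing self-ubiquitinating, self-degrading MDM2 E3–luciferase fusion | quantity = 2000 cells per well seeded | incubation = 4 h cell settling then 2 h compound exposure, 37 °C | signal = SteadyLite luminescence, 15 min reagent step | benchmarks = plate control and blank wells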
A number is an active result; . = inactive; / = no result shown. Hits are enriched below; roughly 1.6% of the tested compounds scored in any of these assays.

SMILES	TNF necrop inh	Pf gametocyte	zVAD death inh	Wee1 degr inh	MDM2 E3 inh
C=CCn1c(COc2ccc(Cl)cc2)nnc1SCC(=O)c1c(N)n(C)c(=O)n(C)c1=O	.	.	.	10	.
Cc1sc2ncn(Cc3ccccc3F)c(=O)c2c1C	95	.	.	.	.
COC(=O)c1ccc(C)c(NC(=O)c2nn(C)c(=O)c3ccccc23)c1	.	.	.	8.9	.
Cc1cnc(NC(=O)CSc2ccc(Cl)cc2)s1	.	/	.	.	.
O=C(NC(=S)NCC1CCCO1)c1ccccc1 (centres undefined)	.	.	.	9.0	.
Oc1ccc2oc3c(c2c1/C=N/n1cnnc1)CCCC3	.	.	.	.	.
CC(C)c1nc2c(c(=O)c3ccccc3n2C)c(=O)n1CCc1ccccc1	.	.	.	10	.
c1cc(Nc2ncnc3sc4c(c23)CCC4)ccn1	.	.	.	.	.
Cc1ccc(O)c(NC(=O)CCC2CCCCC2)c1	.	/	.	9.1	.
Cc1cnc(-c2nnc(N(C)C(=O)c3cccnc3)s2)cn1	.	/	.	.	.
c1ccc2sc(-c3ccc4c(c3)OCO4)nc2c1	.	/	.	14	.
O=C1c2ccccc2C(O)N1Cc1cccs1 (centres undefined)	.	55	.	.	.
CCC(=O)Nc1cc(SCCO)cc([N+](=O)[O-])c1	.	.	.	.	.
COc1ccc(OC)c(/C=C2\SC(=S)N(C(C(=O)O)c3ccccc3)C2=O)c1 (centres undefined)	.	.	.	9.7	.
CCNS(=O)(=O)c1ccc(CCC(=O)NCc2ccncc2)cc1	/	.	/	/	/
Cc1ccc(NC(=O)CC2S/C(=N/N=C/c3c[nH]c4ccccc34)NC2=O)cc1 (centres undefined)	.	.	.	9.7	/
CC(=O)N(c1ccccc1)c1nnc(-c2cnc(C)cn2)s1	76	.	.	.	.
CC(C)(C)c1ccc(/C=N/NC(=S)NC2CCCCC2)cc1	.	.	.	.	.
O=C(Nc1cccc(C(=O)O)c1)Nc1ccccc1Cl	.	.	.	.	.
Fc1ccccc1-c1ccc(/C=N/Nc2nc3ccccc3[nH]2)o1	.	.	.	.	.
COc1ccc(-c2cc(C(F)(F)F)n3nc(C(=O)N4CCCCC4)cc3n2)cc1	.	/	.	.	.
COc1cccc(CNC(=O)C2CCN(Cc3cnn(-c4ccccc4)c3-n3cccc3)CC2)c1	.	/	.	8.9	.
COC(=O)CSC1=C(C#N)C(c2ccc(C(C)C)cc2)CC(=O)N1 (centres undefined)	56	/	.	.	.
O=C(c1ccc(COc2ccc3ccccc3c2)o1)N1N=C(C(F)F)CC1(O)C(F)F (centres undefined)	.	/	.	.	.
Cc1ccc(Oc2ccc(/C=N/O)cn2)cc1	.	.	.	.	.
SMILES	TNF necrop inh	Pf gametocyte	zVAD death inh	Wee1 degr inh	MDM2 E3 inh
CCCNC(=O)Cn1c(=O)cnc2ccccc21	.	.	.	.	.
Cc1cc(Cl)c(S(=O)(=O)Nc2cccc(O)c2)cc1OCC(N)=O	.	.	.	9.9	.
COc1ccc(Cn2c(=O)[nH]c3cc(C(=O)NCCCN4CCCCCC4)ccc3c2=O)cc1	.	.	.	.	.
CC(=O)Oc1ccc(C(=O)OCC(=O)c2c(N)n(C)c(=O)n(C)c2=O)cc1OC(C)=O	.	.	.	.	.
CCOC(=O)c1sc(S(C)(=O)=O)c2c1CC(C)(C)C/C2=N/O	.	.	.	.	.
COC(=O)c1c(NC(C)=O)sc(C(=O)Nc2ccccc2)c1C	.	.	.	9.1	.
COC(=O)c1ccc2c(=O)n(NC(=O)C(c3ccccc3)c3ccccc3)c(=S)[nH]c2c1	.	/	.	.	.
O=C1[C@H](Cc2ccccc2)NCCCC[C@@H](c2ccc(Cl)cc2)N1Cc1ccccc1	/	.	/	/	/
O=C(NC1CCCCCC1)C1c2ccccc2C(=O)N1Cc1cccs1 (centres undefined)	.	.	.	.	.
C/C(=N\NC(=O)c1nn(C)c(C)c1Br)c1cccc(NC(=O)c2ccoc2C)c1	.	.	.	9.8	.
CCN(C(=O)COC(=O)c1cc(-c2cccs2)nc2ccccc12)C1CCS(=O)(=O)C1 (centres undefined)	.	.	.	.	.
CCCc1cc(=O)n2[nH]cnc2n1	.	.	.	.	.
Cc1cccc(NC(=S)NNC(=O)c2cccc([N+](=O)[O-])c2)c1	.	.	.	.	.
CC(C)(C)n1nnnc1C(c1ccc(F)cc1)N1CCC(C(N)=O)CC1 (centres undefined)	.	.	.	.	.
Cc1cccc(C)c1NC(=O)C(NC(=O)c1ccccn1)c1ccc([N+](=O)[O-])cc1 (centres undefined)	.	/	.	.	.
CC(C)CN(Cc1cc(=O)oc2cc(-c3ccccc3)c(O)cc12)CC(C)C	.	.	.	9.3	.
CC(NS(=O)(=O)c1ccccc1)C1COc2ccccc2O1 (centres undefined)	.	.	.	13	.
CC(C)Cc1ccc(C(=O)NCc2ccc3c(c2)OCO3)o1	/	.	/	/	/
CC(=O)Oc1ccc(-c2csc(Nc3ccc(Cl)cn3)n2)cc1	/	.	/	/	/
CC(C)OC(=O)Nc1ccc2c(c1)N(C(=O)N1CCN(C)CC1)c1ccccc1CC2	.	.	.	11	.
Clc1ccc2nc(N3CCCCC3)sc2c1	.	.	.	11	.
CCn1ccc(C(=O)NC2=C(C#N)CCC2)n1	.	/	.	9.7	.
Clc1nc(NCCN2CCOCC2)nc(NCc2ccccc2)n1	.	/	.	.	.
Cc1cc(S(=O)(=O)Nc2ccccc2C(=O)O)ccc1Cl	.	/	.	.	.
O=C(c1ccc(COc2ccccc2Cl)o1)N1N=C(C(F)F)CC1(O)C(F)F (centres undefined)	.	.	.	11	.
SMILES	TNF necrop inh	Pf gametocyte	zVAD death inh	Wee1 degr inh	MDM2 E3 inh
CN(C)C=Nc1ncc2c3ccccc3n(Cc3ccccc3)c2c1C#N	.	/	.	.	/
COc1ccc(-c2csc(Nc3ccc(C)cn3)n2)cc1	.	.	.	9.6	/
Nc1ccn([C@H]2CC[C@@H](CO)O2)c(=O)n1	.	/	.	.	.
CC(C)C(=O)NC(=S)Nc1ccccc1N1CCN(C(=O)c2ccccc2)CC1	.	.	.	10	.
CCOc1ccccc1C1CC(=O)NC(SCC(=O)Nc2nccs2)=C1C#N (centres undefined)	82	.	93	.	.
COc1ccc(C(=O)C[n+]2cccc(C)c2C)cc1[N+](=O)[O-]	.	.	.	11	.
C=CCn1c(SC(C)C#N)nc2sc(CC)cc2c1=O (centres undefined)	.	.	.	11	.
O=C(N/N=C\c1cc(Br)ccc1O)c1ccc(S(=O)(=O)N2CCCCC2)cc1	.	.	.	9.1	.
CCOc1cc(C)c(Cl)cc1S(=O)(=O)NCCOC	.	.	.	9.5	.
